# Measurements from ChEMBL document CHEMBL1124476, “1-(2-aminoethyl)-6-aryl-4H- [1,2,4]triazolo[4,3-a][1,4]benzodiazepines with diuretic and natriuretic activity” (J Med Chem, 1989).
# Key:
# Rattus norvegicus [1] = test: Mean excretion of sodium in conscious rats at a dose of 10 mg/kg given orally; format: ADME, organism-based; set-up: dose 10 mg/kg, route oral; details: in vivo, po
# Summary of the method: (§1)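 Male Sprague-Dawley rats, about 160 g, fasted 24 h and water withheld 1 1/2 h beforehand; food and water withheld during the test. Dosing by gavage with 25 mL/kg 0.9% saline containing 0.5% (carboxymethyl)cellulose, agent dissolved or suspended. Three cages of two rats each per dose, held in metabolism cages. Urine collected over 5 h. Volume given in mL, Na+ in mequiv. Significance versus control at P < 0.05.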
# [2] = Diuretic activity at 40 mg/kg (screening dose-90.5 umol/kg) in […] in a one stage experiment; T/C = urine vol of treated rats / urine vol of control rats; format: functional
# Summary of the method: (§2)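 40 mg/kg given by gavage in 25 mL/kg 0.9% saline with 0.5% (carboxymethyl)cellulose. Four rats per agent, two per metabolism cage; 20 controls; 5 h urine. T/C = treated/control urine volume. Stage-1 T/C of 1.66 or more leads to stage 2; product T/C1·T/C2 of 3.34 or more counts as active.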
# Rattus norvegicus [3] = test: Mean excretion of potassium in conscious rats at a dose of 10 mg/kg given orally; format: ADME, organism-based; set-up: dose 10 mg/kg, route oral; details: in vivo, po
# Summary of the method: (§3)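 Secondary dose-response in male Sprague-Dawley rats (~160 g), fasted and hydrated as in the primary screen. Oral gavage at 0.3-100 mg/kg in 25 mL/kg saline/0.5% CMC, three cages of two rats per dose. Urine collected 5 h; Na, K, Cl, HCO3 measured. Values are mean excretion (mequiv), compared with controls at P < 0.05.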
# Rattus norvegicus [4] = organism: Rattus norvegicus; test: […]; format: ADME, organism-based, Urine; set-up: dose 10 mg/kg, route oral; details: in vivo, po, 10 mg/kg; summary of the method: as §1
# Rattus norvegicus [5] = test: Mean excretion of chloride in conscious rats at a dose of 30 mg/kg given orally; format: ADME, organism-based; set-up: dose 30 mg/kg, route oral; details: in vivo, po; summary of the method: as §3
# Rattus norvegicus [6] = organism: Rattus norvegicus; test: […]; format: ADME, organism-based, Urine; set-up: dose 0.3 mg/kg, route oral; details: in vivo, po, 0.3 mg/kg
# Summary of the method: (§4)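 Dose-response test in male Sprague-Dawley rats of about 160 g, fasted 24 h, with water withheld 1½ h before and during the test. Each rat got a single gavage of 25 mL/kg 0.9% saline with 0.5% carboxymethylcellulose carrying the agent (0.3–100 mg/kg range). Rats were housed two per metabolism cage, and urine was collected for 5 h. Mean urine volume (mL) was compared with controls (P < 0.05).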
# Rattus norvegicus [7] = test: Mean excretion of potassium in conscious rats at a dose of 3.0 mg/kg given orally; format: ADME, organism-based; set-up: dose 3 mg/kg, route oral; details: in vivo, po; summary of the method: as §3
# Rattus norvegicus [8] = test: Mean excretion of potassium in conscious rats at a dose of 30 mg/kg given orally; format: ADME, organism-based; set-up: dose 30 mg/kg, route oral; details: in vivo, po; summary of the method: as §3
# Canis familiaris [9] = test: Effect of compound on urinary volume before infusion with 10 mg/kg/hr fose into renal artery of anesthetized dogs; format: ADME, organism-based, Canis lupus familiaris, Urine; details: dog, in vivo
# Summary of the method: (§5)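 Anesthetized dogs; drug added to saline pumped at 0.3 mL/min through a needle into one renal artery, contralateral kidney as control. 10 mg/kg per h, with 30-60 min stabilization first. Urine volume and GFR (inulin clearance) taken before and after infusion; means ± SEM in mL/min, N = 5, P < 0.05.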
# [10] = Diuretic activity at 40 mg/kg (screening dose-90.5 umol/kg) in […] in a two stage experiment; T/C1.2 = urine vol of treated rats / urine vol of control rats; format: functional; summary of the method: as §2
# Canis familiaris [11] = test: Effect of compound on urinary volume after infusion with 10 mg/kg/hr fose into renal artery of anesthetized dogs; format: ADME, organism-based, Canis lupus familiaris, Urine; details: dog, in vivo; summary of the method: as §5
# Rattus norvegicus [12] = test: Mean excretion of chloride in conscious rats at a dose of 3.0 mg/kg given orally; format: ADME, organism-based; set-up: dose 3 mg/kg, route oral; details: in vivo, po; summary of the method: as §3
# Canis familiaris [13] = test: Effect of compound on glomerular filtration rate before infusion with 10 mg/kg/hr fose into renal artery of anesthetized dogs; format: ADME, organism-based, Canis lupus familiaris; details: dog, in vivo; summary of the method: as §5
# Rattus norvegicus [14] = test: Mean excretion of potassium in conscious rats at a dose of 1.0 mg/kg given orally; format: ADME, organism-based; set-up: dose 1 mg/kg, route oral; details: in vivo, po; summary of the method: as §3
# Rattus norvegicus [15] = test: Mean excretion of potassium in conscious rats at a dose of 100 mg/kg given orally; format: ADME, organism-based; set-up: dose 100 mg/kg, route oral; details: in vivo, po; summary of the method: as §3
# Rattus norvegicus [16] = test: Mean excretion of sodium in conscious rats at a dose of 3.0 mg/kg given orally; format: ADME, organism-based; set-up: dose 3 mg/kg, route oral; details: in vivo, po; summary of the method: as §1
# Rattus norvegicus [17] = test: Mean excretion of sodium in conscious rats at a dose of 100 mg/kg given orally; format: ADME, organism-based; set-up: dose 100 mg/kg, route oral; details: in vivo, po; summary of the method: as §1
# Rattus norvegicus [18] = test: Mean excretion of sodium in conscious rats at a dose of 30 mg/kg given orally; format: ADME, organism-based; set-up: dose 30 mg/kg, route oral; details: in vivo, po; summary of the method: as §1
# Rattus norvegicus [19] = organism: Rattus norvegicus; test: […]; format: ADME, organism-based, Urine; set-up: dose 1 mg/kg, route oral; details: in vivo, po, 1 mg/kg; summary of the method: as §4
# Rattus norvegicus [20] = test: Mean excretion of sodium in conscious rats at a dose of 0.3 mg/kg given orally; format: ADME, organism-based; set-up: dose 0.3 mg/kg, route oral; details: in vivo, po; summary of the method: as §1
# Canis familiaris [21] = test: Effect of compound on glomerular filtration rate after infusion with 10 mg/kg/hr fose into renal artery of anesthetized dogs; format: ADME, organism-based, Canis lupus familiaris; details: dog, in vivo; summary of the method: as §5
# Rattus norvegicus [22] = test: Mean excretion of […] in conscious rats at a dose of 1.0 mg/kg given orally; format: ADME, organism-based; set-up: dose 1 mg/kg, route oral; details: in vivo, po; summary of the method: as §1
# Rattus norvegicus [23] = test: Mean excretion of chloride in conscious rats at a dose of 10 mg/kg given orally; format: ADME, organism-based; set-up: dose 10 mg/kg, route oral; details: in vivo, po; summary of the method: as §3
# Rattus norvegicus [24] = test: Mean excretion of potassium in conscious rats at a dose of 0.3 mg/kg given orally; format: ADME, organism-based; set-up: dose 0.3 mg/kg, route oral; details: in vivo, po; summary of the method: as §3
# Rattus norvegicus [25] = organism: Rattus norvegicus; test: […]; format: ADME, organism-based, Urine; set-up: dose 3 mg/kg, route oral; details: in vivo, po, 3 mg/kg; summary of the method: as §1
# Rattus norvegicus [26] = test: Mean excretion of Cl- in conscious rats at a dose of 0.3 mg/kg given orally; format: ADME, organism-based, Urine; set-up: dose 0.3 mg/kg, route oral; details: in vivo, po; summary of the method: as §4
# Rattus norvegicus [27] = test: Mean excretion of chloride in conscious rats at a dose of 100 mg/kg given orally; format: ADME, organism-based; set-up: dose 100 mg/kg, route oral; details: in vivo, po; summary of the method: as §3
# Rattus norvegicus [28] = organism: Rattus norvegicus; test: […]; format: ADME, organism-based, Urine; set-up: dose 100 mg/kg, route oral; details: in vivo, po, 100 mg/kg; summary of the method: as §1
# Rattus norvegicus [29] = test: Mean excretion of chloride in conscious rats at a dose of 1.0 mg/kg given orally; format: ADME, organism-based; set-up: dose 1 mg/kg, route oral; details: in vivo, po; summary of the method: as §3
# Rattus norvegicus [30] = organism: Rattus norvegicus; test: […]; format: ADME, organism-based, Urine; set-up: dose 30 mg/kg, route oral; details: in vivo, po, 30 mg/kg; summary of the method: as §1
# [31] = Diuretic activity at 40 mg/kg (screening dose-82.2 umol/kg) in […] in a two stage experiment; T/C1.2 = urine vol of treated rats / urine vol of control rats; format: functional; summary of the method: as §2
# [32] = Diuretic activity at 40 mg/kg (screening dose-82.2 umol/kg) in […] in a one stage experiment; T/C = urine vol of treated rats / urine vol of control rats; format: functional; summary of the method: as §2
# [33] = Diuretic activity at 40 mg/kg (screening dose-68.7 umol/kg) in […] in a one stage experiment; T/C = urine vol of treated rats / urine vol of control rats; format: functional; summary of the method: as §2
# [34] = Diuretic activity at 40 mg/kg (screening dose-68.7 umol/kg) in […] in a two stage experiment; T/C1.2 = urine vol of treated rats / urine vol of control rats; format: functional; summary of the method: as §2
# [35] = Diuretic activity at 40 mg/kg (screening dose-73.8 umol/kg) in […] in a one stage experiment; T/C = urine vol of treated rats / urine vol of control rats; format: functional; summary of the method: as §2
# [36] = Diuretic activity at 40 mg/kg (screening dose-73.8 umol/kg) in […] in a two stage experiment; T/C1.2 = urine vol of treated rats / urine vol of control rats; format: functional; summary of the method: as §2
Structure (SMILES),Mean excretion of Na+ (Rattus norvegicus [1]) [m equiv],Mean excretion of K+ (Rattus norvegicus [3]) [m equiv],Mean urine volume (Rattus norvegicus [4]) [mL],Mean excretion of Cl- (Rattus norvegicus [5]) [m equiv],Mean urine volume (Rattus norvegicus [6]) [mL],Mean excretion of K+ (Rattus norvegicus [7]) [m equiv],Mean excretion of K+ (Rattus norvegicus [8]) [m equiv],Mean excretion of Cl- (Rattus norvegicus [12]) [m equiv],Mean excretion of K+ (Rattus norvegicus [14]) [m equiv],Mean excretion of K+ (Rattus norvegicus [15]) [m equiv],Mean excretion of Na+ (Rattus norvegicus [16]) [m equiv],Mean excretion of Na+ (Rattus norvegicus [17]) [m equiv],Mean excretion of Na+ (Rattus norvegicus [18]) [m equiv],Mean urine volume (Rattus norvegicus [19]) [mL],Mean excretion of Na+ (Rattus norvegicus [20]) [m equiv],Mean excretion of Na+ (Rattus norvegicus [22]) [m equiv],Mean excretion of Cl- (Rattus norvegicus [23]) [m equiv],Mean excretion of K+ (Rattus norvegicus [24]) [m equiv],Mean urine volume (Rattus norvegicus [25]) [mL],Mean excretion of Cl- (Rattus norvegicus [26]) [m equiv],further results
CN(C)CC(c1ccccc1)c1nnc2n1-c1ccc(Cl)cc1C(c1ccccc1)=NC2 (stereo not drawn),1.15,0.22,6.7,1.72,4.15,0.22,0.27,0.89,0.25,0.27,0.82,1.51,1.8,4.47,0.74,0.81,1.16,0.25,5.36,0.73,T/C 1 [2]: 2.1; Urinary volume (Canis familiaris [9]): 0.2 mL/min; T/C 1.2 [10]: 5.27; Urinary volume (Canis familiaris [11]): 0.9 mL/min; GFR (Canis familiaris [13]): 23 mL/min; GFR (Canis familiaris [21]): 18 mL/min; Mean excretion of Cl- (Rattus norvegicus [27]): 1.26 m equiv; Mean urine volume (Rattus norvegicus [28]): 9.54 mL; Mean excretion of Cl- (Rattus norvegicus [29]): 0.81 m equiv; Mean urine volume (Rattus norvegicus [30]): 12 mL
CN(C)CC(c1ccccc1)c1nnc2n1-c1ccc(Br)cc1C(c1ccccc1)=NC2 (stereo not drawn),0.74,0.17,5.1,1.16,4.29,0.17,0.17,0.6,0.21,0.15,0.53,1.16,1.18,3.59,0.63,0.64,0.78,0.24,3.4,0.72,T/C 1.2 [31]: 4.73; Mean excretion of Cl- (Rattus norvegicus [27]): 1.01 m equiv; Mean urine volume (Rattus norvegicus [28]): 7.74 mL; T/C 1 [32]: 2.17; Mean excretion of Cl- (Rattus norvegicus [29]): 0.62 m equiv; Mean urine volume (Rattus norvegicus [30]): 8.5 mL
CN(C)CCc1nnc2n1-c1ccc(Br)cc1C(c1ccccc1)=NC2,0.68,0.21,5.9,0.94,3.99,0.23,0.16,0.82,0.23,0.27,0.78,1.57,1,4.38,0.66,0.65,0.74,0.25,5.97,0.66,T/C 1 [33]: 2.98; T/C 1.2 [34]: 7.84; Mean excretion of Cl- (Rattus norvegicus [27]): 1.42 m equiv; Mean urine volume (Rattus norvegicus [28]): 13 mL; Mean excretion of Cl- (Rattus norvegicus [29]): 0.65 m equiv; Mean urine volume (Rattus norvegicus [30]): 8.44 mL
I.NCC(c1ccccc1)c1nnc2n1-c1ccc(Cl)cc1C(c1ccccc1)=NC2 (stereo not drawn),1.08,0.27,6.21,1.72,4.34,0.22,0.28,0.73,0.32,0.27,0.69,1.63,2.01,4.45,0.77,0.76,1.09,0.28,3.92,0.81,T/C 1 [35]: 2.53; T/C 1.2 [36]: 5.92; Mean excretion of Cl- (Rattus norvegicus [27]): 1.57 m equiv; Mean urine volume (Rattus norvegicus [28]): 8.43 mL; Mean excretion of Cl- (Rattus norvegicus [29]): 0.79 m equiv; Mean urine volume (Rattus norvegicus [30]): 10.47 mL
